Reference: ChEMBL document CHEMBL2069177, “A prospective cross-screening study on G-protein-coupled receptors: lessons learned in virtual compound library design” (J Med Chem, 2012)

Target: Sphingosine 1-phosphate receptor 1 (Homo sapiens, UniProt P21453)
Test: Induction of beta-arrestin2 recruitment to human S1PR1 expressed in CHOK1 cells after 2 hrs by beta-galactosidase assay
Type: cell-based, CHO-K1
Outline: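 PathHunter enzyme-fragment-complementation CHO-K1 S1PR1 β-arrestin cells seeded at 10,000/well in OPTI-MEM and held overnight at 37 °C. Compound added for 2 h at 37 °C, then 1 h at room temperature. Lysed with detection reagent and read by chemiluminescence after 2 h dark. Recruitment referenced to AUY954 (1 µM). Hits with ≥30% recruitment went to dose-response. pEC50, n=1 in triplicate.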

Sequence of Sphingosine 1-phosphate receptor 1 (P21453 whole entry): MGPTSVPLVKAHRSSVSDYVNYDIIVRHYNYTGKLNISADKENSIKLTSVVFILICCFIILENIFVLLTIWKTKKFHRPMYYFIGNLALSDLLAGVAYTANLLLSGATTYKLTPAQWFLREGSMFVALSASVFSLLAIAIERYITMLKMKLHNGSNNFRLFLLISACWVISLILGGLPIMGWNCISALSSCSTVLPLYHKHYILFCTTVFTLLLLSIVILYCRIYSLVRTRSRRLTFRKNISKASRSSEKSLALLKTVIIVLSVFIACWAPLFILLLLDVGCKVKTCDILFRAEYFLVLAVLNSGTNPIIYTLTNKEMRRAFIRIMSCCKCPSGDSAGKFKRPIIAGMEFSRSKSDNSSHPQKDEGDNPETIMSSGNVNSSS

Row | EC50 [µM] | SMILES
1 | 20 | O=C(Nc1nc2ccc(-c3nc4ccccc4[nH]3)cc2s1)C1CCCCC1
2 | 31.6 | CC(=O)N1CCc2cc(Br)cc(S(=O)(=O)N3CCC(O)(c4cccc(C(F)(F)F)c4)CC3)c21
3 | 50.1 | Cc1ccc(S(=O)(=O)Nc2nc3n(n2)C(c2ccccc2)C=C(c2ccccc2)N3)cc1 (configuration not stated)

Target: Beta-2 adrenergic receptor (Homo sapiens, UniProt P07550)
Test: Displacement of [3H]dihydroalprenolol from human ADRB2 expressed in HEK293T cells after 1 hr by liquid scintillation counter
Type: cell-based, HEK-293T
Outline: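 HEK293T cells transiently transfected with ADRB2 using PEI, harvested 48 h later for membranes. Membranes incubated at room temperature for 1 h with 1 nM [3H]-dihydroalprenolol in HEPES pH 7.4 with CaCl2, MgCl2, NaCl and 0.5% BSA. Filtered on GF/C presoaked in PEI, washed with ice-cold buffer plus 500 mM NaCl. Compounds giving ≥50% inhibition at 10 µM went to concentration-response curves. Ki by nonlinear regression, n=3 in triplicate.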

Sequence of Beta-2 adrenergic receptor (P07550 whole entry): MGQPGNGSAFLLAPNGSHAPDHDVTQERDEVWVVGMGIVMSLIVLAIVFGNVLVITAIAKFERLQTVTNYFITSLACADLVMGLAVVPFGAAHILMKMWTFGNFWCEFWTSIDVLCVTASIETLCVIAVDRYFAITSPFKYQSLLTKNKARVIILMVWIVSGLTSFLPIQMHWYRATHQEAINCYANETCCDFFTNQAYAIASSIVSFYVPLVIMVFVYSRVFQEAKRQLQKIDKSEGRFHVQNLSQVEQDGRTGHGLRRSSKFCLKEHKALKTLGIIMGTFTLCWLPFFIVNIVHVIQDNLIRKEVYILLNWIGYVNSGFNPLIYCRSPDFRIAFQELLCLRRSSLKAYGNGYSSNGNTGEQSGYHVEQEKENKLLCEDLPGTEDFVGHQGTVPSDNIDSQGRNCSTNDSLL

Row | SMILES | Ki [µM]
4 | Cc1ccc(C(C)C)c(OCC(O)CN2CCN(CCO)CC2)c1 (configuration not stated) | 39.8
5 | Cc1ccc(C)c(OCC(O)CNC2CCCC2)c1 (configuration not stated) | 2
6 | Cc1ccc(C(C)C)c(OCC(O)CN2CCCCC2)c1 (configuration not stated) | 0.794

Other lines, results leading:

Row | Ki [µM] | SMILES
7 | 39.8 | CC(=O)c1c(CSc2ccccc2)oc2ccc(O)c(CN(C)C)c12
8 | 794 | O=C1Cc2ccccc2Sc2c(OCCN3CCCCC3)cccc21
9 | 25.1 | Cc1nc2ccc(O)c(CN(C)C)c2[nH]1

Target: Adenosine receptor A2a (Homo sapiens, UniProt P29274)
Test: Displacement of [3H]ZM241385 from human AA2AR expressed in HEK293T cells after 2 hrs by liquid scintillation counter
Type: cell-based, HEK-293T
Outline: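 Membranes of HEK293T cells stably expressing AA2AR (40 µg protein) incubated with 1.7 nM (final) [3H]ZM241385 in 50 mM Tris·HCl pH 7.4, 2 h at 25 °C with shaking. Nonspecific binding defined with 100 µM CGS21680. Filtered over GF/B, washed three times with ice-cold buffer. Compounds giving ≥50% inhibition at 10 µM went to concentration-response curves. pKi values, n=3 in duplicate.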

Sequence of Adenosine receptor A2a (P29274 whole entry): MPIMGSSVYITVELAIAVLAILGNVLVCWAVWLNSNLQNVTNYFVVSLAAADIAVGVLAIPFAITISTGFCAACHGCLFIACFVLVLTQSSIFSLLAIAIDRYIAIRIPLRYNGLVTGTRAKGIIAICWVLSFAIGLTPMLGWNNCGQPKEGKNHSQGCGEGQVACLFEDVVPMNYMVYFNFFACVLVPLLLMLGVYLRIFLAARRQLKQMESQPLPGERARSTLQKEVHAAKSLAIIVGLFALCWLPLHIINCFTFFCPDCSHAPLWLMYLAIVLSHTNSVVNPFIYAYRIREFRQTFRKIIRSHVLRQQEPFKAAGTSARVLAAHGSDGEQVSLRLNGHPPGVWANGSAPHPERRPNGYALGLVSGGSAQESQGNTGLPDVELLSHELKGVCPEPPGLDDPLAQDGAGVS

Row | SMILES | Ki [µM]
10 | COc1cc(/C=N/Nc2ncnc3sc4c(c23)CCCC4)ccc1O | 5.01
11 | Cc1n[nH]c(C)c1S(=O)(=O)N1CCC(C(=O)Nc2nc3c(C)cccc3s2)CC1 | 1
12 | Cc1cccc2sc(NC(=O)CNS(=O)(=O)c3cccs3)nc12 | 1.58
13 | N/C(=N\C(=O)CN1C(=O)C2CCCCC2C1=O)Nc1nc2ccccc2s1 (configuration not stated) | 5.01
14 | Cc1ccc2[nH]c3nc(SCC(=O)Nc4ncc(C)s4)nnc3c2c1 | 3.98
15 | Cc1nc2[nH]c3ccccc3n2c(=O)c1CCOC(=O)C1CCCCC1 | 2.51
16 | CCCc1nn(C)c2c(=O)[nH]c(-c3cc(S(=O)(=O)N4CCN(C)CC4)ccc3OCC)nc12 [SILDENAFIL] | 0.2

The next lines start with the values.

Row | Ki [µM] | SMILES
17 | 3.98 | N=C(NC(=O)C(Cc1ccccc1)N1C(=O)c2ccccc2C1=O)Nc1nc2ccccc2o1 (configuration not stated)
18 | 1 | N#CCSc1nc2cc(C(=O)N3CCC(C(N)=O)CC3)ccc2c2nc3ccccc3n12
19 | 5.01 | O=C(CCN1C(=O)c2ccccc2C1=O)Nc1nc2ccccc2s1
20 | 0.631 | Cc1cc(NC(=O)CSc2nc3ccccc3c3nc4ccccc4n23)n[nH]1
21 | 1.26 | CCOC(=O)c1nc[nH]c1/N=N/c1c(O)ccc2ccccc12
22 | 1.58 | Nc1ccc(C(=O)Nc2ccc(O)c(-c3nc4ccccc4[nH]3)c2)cc1
23 | 6.31 | CC1=C(C(=O)Nc2nc3ccccc3s2)C(c2ccco2)C(C#N)=C(SCC(N)=O)N1 (configuration not stated)
24 | 2.51 | CC1CCN(C(=O)c2ccc3c(=O)[nH]c4c(-c5ccccc5)nnn4c3c2)CC1
25 | 0.631 | COCC1=CC(O)N=C(Nc2nc(C)c3ccccc3n2)N1 (configuration not stated)
26 | 5.01 | N#C/C(=N\Nc1ccc(S(N)(=O)=O)cc1)c1nc2ccccc2[nH]1
27 | 5.01 | O=C1c2ccccc2C(=O)c2cc(OCC(O)CN3CCCCC3)ccc21 (configuration not stated)
